Measured values taken from ChEMBL document CHEMBL1129031, “Cyclic nitrone free radical traps: isolation, identification, and synthesis of 3,3-dimethyl-3,4-dihydroisoquinolin-4-ol N-oxide, a metabolite with reduced side effects” (J Med Chem, 1996).

Tests used:
[1] = Maintenance of cell viability by the compound was tested in vitro against cerebellar granule cell cultures from 8-day-old-rats; format: functional; conditions: Rattus norvegicus
How it was run: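 Cerebellar granule cultures from 8-day-old rats were used at 8-10 days in vitro. Cells got nitrone for 30 min, then 100 µM FeCl₂ for 45 min in Na⁺-free Locke's. MEM plus MTT was added for 4 h and the cells lysed in acidic 2-propanol. Read at A570-630, with cell death given relative to no-iron cells. Two separate experiments about 6 months apart.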

Rattus norvegicus [2] = assay: Compound was tested for rat brain permeability at 200 mg/kg i.p. after 60 min; format: ADME, organism-based; parameters: dose 200 mg/kg, route intraperitoneal; conditions: in vivo, ip, 1 h
How it was run: (§1)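 Rats given a single ip dose of 200 mg/kg and killed at 30 or 60 min after dosing. Brains were removed, homogenized and extracted with CHCl₃/MeOH. Brain level is reported as µg/g wet weight.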

[3] = In vitro antioxidant activity was measured as IC50, inhibition concentration against neuronal peroxidation.; format: functional, Rattus norvegicus
How it was run: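 Rat cerebellar granule cells (from 8-day pups, 8-10 days in vitro) in glucose-free Na⁺-free Locke's, pH 7.3. Nitrone was preincubated 30 min, then FeCl₂ added at 100 µM final for 45 min. TBARS measured in the medium, with no-iron background subtracted. IC50 is the concentration inhibiting 50% of iron-induced oxidation.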

Mus musculus [4] = assay: (§2) The compound was tested for acute toxicity and activity is expressed as deaths/5 mice after iv (400 mg/kg) administration.; format: functional
How it was run: (§3)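 Acute toxicity screen in mice given the compound intravenously at 400 mg/kg body weight, five mice per group. Read-out is the survival rate, reported as the number of deaths among the five animals.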

Rattus norvegicus [5] = assay: Compound was tested for rat brain permeability at 200 mg/kg i.p. after 30 min; format: ADME, organism-based; parameters: dose 200 mg/kg, route intraperitoneal; conditions: in vivo, ip, 0.5 h; how it was run: as §1
Mus musculus [6] = assay: (§4) The compound was tested for acute toxicity and activity is expressed as deaths/5 mice after iv (200 mg/kg) administration.; format: functional
How it was run: (§5)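 Acute toxicity screen in mice given the compound intravenously at 200 mg/kg body weight, five mice per group. Read-out is the survival rate, reported as the number of deaths among the five animals.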

[7] = In vitro antioxidant activity was measured as IC50, Inhibitory concentration against Liposomal peroxidation.; format: functional, Glycine max
How it was run: (§6)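 Liposomes were made from soybean phosphatidylcholine. Oxidation was initiated and quantitated by the previously described method. Activity is expressed as IC50, the concentration inhibiting lipid peroxidation by 50%.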

[8] = In vitro antioxidant activity was measured as IC50, Inhibition concentration against Liposomal peroxidation.; format: functional, Glycine max; how it was run: as §6
[9] = Compound was tested for brain permeability at 200 mg/kg i.p. after 60 min; format: ADME, organism-based; parameters: dose 200 mg/kg, route intraperitoneal; conditions: in vivo, ip, 1 h; how it was run: as §1
[10] = Compound was tested for brain permeability at 200 mg/kg i.p. after 30 min; format: ADME, organism-based; parameters: dose 200 mg/kg, route intraperitoneal; conditions: in vivo, ip, 0.5 h; how it was run: as §1
[11] = Lipophilicity expressed as log K'w.; format: physicochemical; conditions: reversed-phase HPLC
Mus musculus [12] = assay: as §4; format: organism-based; conditions: in vivo; how it was run: as §5
Mus musculus [13] = assay: as §2; format: organism-based; conditions: in vivo; how it was run: as §3

SMILES	IC50 [1] [µM]	Brain level (Rattus norvegicus [2]) [µg/g]	IC50 [3] [µM]	Toxicity (Mus musculus [4])	Brain level (Rattus norvegicus [5]) [µg/g]	Toxicity (Mus musculus [6])	IC50 [7] [µM]	IC50 [8] [µM]	Brain level [9] [µg/g]	Brain level [10] [µg/g]	Log k'w [11]	Toxicity (Mus musculus [12])	Toxicity (Mus musculus [13])
CC(C)(C)/[N+]([O-])=C/c1ccccc1	2600	38	2580	4	51	1	14300						
CC1(C)C(O)c2ccccc2C=[N+]1[O-] (centres undefined)	1500		1900	0		0		5500	127	142	0.91		
CC1(C)C(=O)c2ccccc2C=[N+]1[O-]	882	67	830		103			940			1.65	0	1
O=C1c2ccccc2C=[N+]([O-])C12CCCCC2	39		37					27			2.6	0	5
CC1(C)Cc2ccccc2C=[N+]1[O-]			307	5		0		1670	77	109	1.9		
O=C1c2ccccc2C=[N+]([O-])C12CCCC2			102					157			2.05	0	4
CC(=O)OC1c2ccccc2C=[N+]([O-])C1(C)C (centres undefined)	660		839					2090			1.95	0	0
[O-][N+]1=Cc2ccccc2C(O)C12CCCCC2 (centres undefined)	588		520					539			2.1	0	0
[O-][N+]1=Cc2ccccc2C(O)C12CCCC2 (centres undefined)	817		771					1040			1.67	0	0
